Data set [1] in a line: Modulation of P-gp (unknown origin) transfected in human MDA435/LCC6MDR cells assessed as reversible of paclitaxel resistance measured as IC50 for paclitaxel at 1 uM after 5 days by CellTiter 96 Aqueous assay.
Data set [2] can be described thus: Modulation of P-gp (unknown origin) transfected in human MDA435/LCC6MDR cells assessed as reversing paclitaxel resistance measured as cell survival after 5 days by MTS assay. (In general: Tetrazolium assays rely on reduction of a dye to a coloured formazan, in cell work by metabolically active cells.)
A short description of data set [3]: Modulation of BCRP (unknown origin) transfected in human HEK293/R2 cells assessed as potentiation of topotecan-induced cytotoxicity measured as topotecan IC50 at 1 uM after 5 days by MTS assay.
Data set [4] in a line: Modulation of MRP1 (unknown origin) transfected in human 2008/MRP1 cells assessed as potentiation of doxorubicin-induced cytotoxicity measured as doxorubicin IC50 at 1 uM after 5 days by MTS assay.
Data set [5] in a line: Modulation of P-gp (unknown origin) transfected in human MDA435/LCC6MDR cells assessed as reversing vincristine resistance measured as cell survival after 5 days by MTS assay.
Data set [6] is described as follows: Modulation of P-gp (unknown origin) transfected in human MDA435/LCC6MDR cells assessed as reversing vinblastine resistance measured as cell survival after 5 days by MTS assay.
Data set [7] can be described thus: Modulation of P-gp (unknown origin) transfected in human MDA435/LCC6MDR cells assessed as reversing doxorubicin resistance measured as cell survival after 5 days by MTS assay.
Data set [8] has as its target ATP-dependent translocase ABCB1 (Homo sapiens, UniProt P08183). The experiment in a line: Modulation of P-gp (unknown origin) transfected in human MDA435/LCC6MDR cells assessed as reversible of paclitaxel resistance measured as IC50 for paclitaxel at 10 uM after 5 days by CellTiter 96 Aqueous assay. The method in brief: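 They were held 5 days at 37 °C and viability read by CellTiter 96 AQueous (MTS). […] RF = IC50 of PTX without modulator / IC50 with modulator.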

Usually IC50 stands for the concentration that inhibits the measured activity by half. Usually EC50 stands for the concentration giving half of the maximal effect.

Chain of ATP-dependent translocase ABCB1 (P08183 whole entry): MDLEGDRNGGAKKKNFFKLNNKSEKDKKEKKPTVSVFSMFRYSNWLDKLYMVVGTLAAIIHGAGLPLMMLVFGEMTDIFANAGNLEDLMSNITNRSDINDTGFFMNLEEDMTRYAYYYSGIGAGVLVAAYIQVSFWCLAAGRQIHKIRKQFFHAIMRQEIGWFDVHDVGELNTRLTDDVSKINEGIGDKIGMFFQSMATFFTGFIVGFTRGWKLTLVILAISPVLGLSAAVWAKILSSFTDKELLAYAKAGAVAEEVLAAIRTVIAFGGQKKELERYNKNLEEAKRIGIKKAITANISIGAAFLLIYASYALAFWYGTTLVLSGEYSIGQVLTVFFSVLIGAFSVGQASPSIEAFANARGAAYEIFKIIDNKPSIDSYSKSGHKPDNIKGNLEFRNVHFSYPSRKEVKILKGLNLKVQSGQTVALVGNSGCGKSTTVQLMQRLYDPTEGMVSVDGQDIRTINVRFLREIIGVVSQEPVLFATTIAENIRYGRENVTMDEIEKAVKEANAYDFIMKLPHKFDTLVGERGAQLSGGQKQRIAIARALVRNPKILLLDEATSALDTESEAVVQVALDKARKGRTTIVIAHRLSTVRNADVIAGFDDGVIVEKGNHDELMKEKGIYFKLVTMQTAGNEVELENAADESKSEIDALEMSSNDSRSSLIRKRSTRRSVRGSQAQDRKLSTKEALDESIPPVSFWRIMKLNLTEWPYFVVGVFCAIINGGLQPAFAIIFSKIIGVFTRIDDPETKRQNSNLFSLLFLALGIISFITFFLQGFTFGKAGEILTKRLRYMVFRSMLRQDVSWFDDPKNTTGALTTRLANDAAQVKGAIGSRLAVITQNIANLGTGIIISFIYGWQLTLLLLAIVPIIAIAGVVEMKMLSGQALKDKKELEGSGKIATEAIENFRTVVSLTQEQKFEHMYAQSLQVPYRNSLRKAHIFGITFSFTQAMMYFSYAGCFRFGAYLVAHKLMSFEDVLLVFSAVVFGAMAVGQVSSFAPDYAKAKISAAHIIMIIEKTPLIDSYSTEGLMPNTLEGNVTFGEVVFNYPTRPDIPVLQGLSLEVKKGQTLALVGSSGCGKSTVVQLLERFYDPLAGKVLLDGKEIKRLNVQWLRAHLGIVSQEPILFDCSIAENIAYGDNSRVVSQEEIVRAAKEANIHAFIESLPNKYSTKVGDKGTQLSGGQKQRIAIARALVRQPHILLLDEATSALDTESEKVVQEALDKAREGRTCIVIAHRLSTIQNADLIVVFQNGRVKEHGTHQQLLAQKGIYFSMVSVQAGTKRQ

Take `COc1ccc(/C=C/C(=O)O[C@H]2Cc3c(OC)cc(OC)cc3O[C@@H]2c2cc(OC)c(OC)c(OC)c2)cc1`: in data set [1], the IC50 was found to be 19 nM.
The same measure, in the same setting: for `COc1cc(OC)c2c(c1)O[C@H](c1cc(OC)c(OC)c(OC)c1)[C@@H](O)C2` the value was 136 nM.
Consider `COc1ccc(C(=O)O[C@H]2Cc3c(OC)cc(OC)cc3O[C@@H]2c2cc(OC)c(OC)c(OC)c2)cc1`, for which the IC50 in data set [1] came out at 67 nM.
`COc1cc(OC)c2c(c1)O[C@H](c1cc(OC)c(OC)c(OC)c1)[C@@H](OC(=O)c1ccc(OC)c(OC)c1)C2`: the IC50 in data set [1] was determined as 12 nM.
Consider `COc1cc(OC)c2c(c1)O[C@H](c1cc(OC)c(OC)c(OC)c1)[C@H](OC(=O)c1ccc(F)c(NC(=O)c3cc(OC)c(OC)c(OC)c3)c1)C2`, for which the EC50 in data set [2] came to 214 nM. Also, the results for the half-inhibitory concentration (IC50) in data set [3], in data set [4] and in data set [1] were 207 nM, 418 nM and 3.3 nM, respectively.
In the case of `COc1cc(OC)c2c(c1)O[C@H](c1cc(OC)c(OC)c(OC)c1)[C@H](OC(=O)c1ccc(F)c(NC(=O)c3ccc(F)c(NC(=O)c4ccc(OC)c(OC)c4)c3)c1)C2`, the IC50 in data set [1] is 14 nM.
Still for that read-out and setting: for `COc1cc(OC)c2c(c1)O[C@H](c1cc(OC)c(OC)c(OC)c1)[C@H](OC(=O)c1ccc(F)c(NC(=O)c3ccc(F)c(NC(=O)c4cc(OC)c(OC)c(OC)c4)c3)c1)C2` the value was 13 nM; for `COc1cc(OC)c2c(c1)O[C@H](c1cc(OC)c(OC)c(OC)c1)[C@@H](OC(=O)c1cc(OC)c(OC)c(OC)c1)C2=O`, 44 nM; for `COc1cc(OC)c2c(c1)O[C@H](c1cc(OC)c(OC)c(OC)c1)[C@@H](OC(C)=O)C2=O`, 107 nM.
Regarding `COc1ccc(C(=O)O[C@H]2C(=O)c3c(OC)cc(OC)cc3O[C@@H]2c2cc(OC)c(OC)c(OC)c2)cc1`, the IC50 in data set [1] amounted to 48 nM.
For `COc1cc(OC)c2c(c1)O[C@H](c1cc(OC)c(OC)c(OC)c1)[C@@H](OC(=O)c1ccc(OC)c(OC)c1)C2=O`, the IC50 in data set [1] was found to be 37 nM.
For `COc1cc(OC)c2c(c1)O[C@H](c1cc(OC)c(OC)c(OC)c1)[C@@H](OC(=O)c1ccc(F)c(NC(=O)c3ccc(OC)c(OC)c3)c1)C2`, the concentration giving a half-maximal response (EC50) stood at 171 nM in data set [2], 147 nM in data set [5], 173 nM in data set [6] and 208 nM in data set [7]. For the same molecule, the IC50 in data set [3] came out at 45 nM; in data set [4], 142 nM.
As for `COc1cc(OC)c2c(c1)O[C@H](c1cc(OC)c(OC)c(OC)c1)[C@@H](OC(=O)c1ccc(F)c(NC(=O)c3cc(OC)c(OC)c(OC)c3)c1)C2`, the EC50 in data set [2] was found to be 140 nM; in data set [5] it was 102 nM; in data set [6], 108 nM; in data set [7], 107 nM. Moreover, the IC50 in data set [3] worked out at 38 nM; in data set [4] it was 141 nM.
For the molecule `COc1cccc(C(=O)O[C@@H]2Cc3c(OC)cc(OC)cc3O[C@@H]2c2cc(OC)c(OC)c(OC)c2)c1`, in data set [1], the IC50 is 45 nM.
Take `COc1cc(OC)c2c(c1)O[C@H](c1cc(OC)c(OC)c(OC)c1)[C@@H](OC(=O)c1ccc(F)c(NC(=O)/C=C/c3ccc(OC)c(OC)c3)c1)C2`: the EC50 in data set [2] was 280 nM. For the same molecule, the IC50 in data set [1] amounted to 6.6 nM.
Turning to `COc1cc(OC)c2c(c1)O[C@H](c1cc(OC)c(OC)c(OC)c1)[C@@H](OC(=O)c1ccc(F)c(NC(=O)/C=C/c3cc(OC)c(OC)c(OC)c3)c1)C2`, in data set [2], the EC50 was 225 nM.
Regarding `COc1cc(OC)c2c(c1)O[C@H](c1cc(OC)c(OC)c(OC)c1)[C@H](OC(=O)c1ccc(F)c(N(C)C)c1)C2`, the IC50 in data set [1] worked out at 36 nM.
As to `COc1cc(OC)c2c(c1)O[C@H](c1cc(OC)c(OC)c(OC)c1)[C@H](OC(=O)c1ccc(F)c(NC(C)=O)c1)C2`, the IC50 in data set [1] amounted to 15 nM.
Regarding `COc1ccc(CC(=O)O[C@@H]2Cc3c(OC)cc(OC)cc3O[C@@H]2c2cc(OC)c(OC)c(OC)c2)cc1`, the IC50 in data set [1] came out at 34 nM.
As to `COc1cc(OC)c2c(c1)O[C@H](c1cc(OC)c(OC)c(OC)c1)[C@H](OC(=O)Cc1ccc(OC)c(OC)c1)C2`, the concentration for half-maximal inhibition (IC50) in data set [1] was 32 nM.
On to `CCOc1cc(C(=O)O[C@@H]2Cc3c(OC)cc(OC)cc3O[C@@H]2c2cc(OC)c(OC)c(OC)c2)cc(OCC)c1OCC`, for which the IC50 in data set [1] was 113 nM.
Still for that read-out and setting: for `C=CCOc1cc(C(=O)O[C@@H]2Cc3c(OC)cc(OC)cc3O[C@@H]2c2cc(OC)c(OC)c(OC)c2)cc(OCC=C)c1OCC=C` the value was 12 nM.
For `COc1cc(OC)c2c(c1)O[C@H](c1cc(OC)c(OC)c(OC)c1)[C@@H](OC(=O)c1ccc(F)c(NC(=O)/C=C/c3cc(OC)c(OC)c(OC)c3)c1)C2=O`, the IC50 in data set [1] came out at 28 nM.
As for `COc1cc(OC)c2c(c1)O[C@H](c1cc(OC)c(OC)c(OC)c1)[C@H](OC(=O)c1cccc(F)c1)C2`, the IC50 in data set [1] was 97 nM.
Still for that read-out and setting: with `COc1cc(OC)c2c(c1)O[C@H](c1cc(OC)c(OC)c(OC)c1)[C@H](OC(=O)c1ccc(F)cc1)C2` the figure was 53 nM.
As for `COc1ccc(C(=O)O[C@@H]2Cc3c(OC)cc(OC)cc3O[C@@H]2c2cc(OC)c(OC)c(OC)c2)cc1`, the concentration for half-maximal inhibition (IC50) in data set [1] is 148 nM.
For `COc1cc(OC)c2c(c1)O[C@H](c1cc(OC)c(OC)c(OC)c1)[C@@H](OC(=O)c1ccc(F)c(NC(=O)c3ccc(OC)c(OC)c3)c1)C2=O`, the IC50 in data set [1] is 9.4 nM.
Still for that read-out and setting: for `COc1cc(OC)c2c(c1)O[C@H](c1cc(OC)c(OC)c(OC)c1)[C@H](OC(=O)c1ccc(OC)c(OC)c1)C2` the value was 20 nM; for `COc1cc(OC)c2c(c1)O[C@H](c1cc(OC)c(OC)c(OC)c1)[C@@H](OC(=O)c1ccc(F)c(NC(=O)c3cc(OC)c(OC)c(OC)c3)c1)C2=O`, 37 nM; for `C=CCOc1cc(C(=O)O[C@H]2C(=O)c3c(OC)cc(OC)cc3O[C@@H]2c2cc(OC)c(OC)c(OC)c2)cc(OCC=C)c1OCC=C`, 32 nM.
For `COc1ccc(/C=C/C(=O)O[C@H]2C(=O)c3c(OC)cc(OC)cc3O[C@@H]2c2cc(OC)c(OC)c(OC)c2)cc1`, the IC50 in data set [1] is 41 nM.
`CC(=O)Oc1cc(OC(C)=O)c2c(c1)O[C@H](c1cc(OC(C)=O)c(OC(C)=O)c(OC(C)=O)c1)[C@H](OC(=O)c1cc(OC(C)=O)c(OC(C)=O)c(OC(C)=O)c1)C2`: the half-maximal inhibitory concentration (IC50) in data set [1] amounted to 176 nM.
The same measure, in the same setting: for `COc1cc(OC)c2c(c1)O[C@H](c1cc(OC)c(OC)c(OC)c1)[C@H](OC(=O)c1ccc(F)c(NC(=O)/C=C/c3cc(OC)c(OC)c(OC)c3)c1)C2` the value was 6.2 nM.
As to `COc1cc(OC)c2c(c1)O[C@H](c1cc(OC)c(OC)c(OC)c1)[C@H](OC(=O)c1ccc(F)c(NC(=O)c3ccc(OC)c(OC)c3)c1)C2`, the EC50 in data set [2] is 159 nM; in data set [5], 181 nM; in data set [6], 193 nM; in data set [7] it was 139 nM. The IC50 was 176 nM in data set [3], 434 nM in data set [4] and 3 nM in data set [1].
With `COc1cc(OC)c2c(c1)O[C@H](c1cc(OC)c(OC)c(OC)c1)[C@H](OC(=O)/C=C/c1cc(OC)c(OC)c(OC)c1)C2`, the IC50 in data set [3] came to 357 nM; in data set [4], 322 nM.
`COc1ccc(CCC(=O)O[C@@H]2Cc3c(OC)cc(OC)cc3O[C@@H]2c2cc(OC)c(OC)c(OC)c2)cc1`: the IC50 in data set [1] was determined as 40 nM.
Consider `COc1cc(OC)c2c(c1)O[C@H](c1cc(OC)c(OC)c(OC)c1)[C@H](OC(=O)CCc1ccc(OC)c(OC)c1)C2`, for which the IC50 in data set [1] came out at 19 nM.
Consider `COc1cc(OC)c2c(c1)O[C@H](c1cc(OC)c(OC)c(OC)c1)[C@H](OC(=O)CCc1cc(OC)c(OC)c(OC)c1)C2`, for which the IC50 in data set [1] was 18 nM.
For the molecule `COc1ccc(/C=C/C(=O)O[C@@H]2Cc3c(OC)cc(OC)cc3O[C@@H]2c2cc(OC)c(OC)c(OC)c2)cc1`, in data set [1], the IC50 is 22 nM.
Consider `COc1cc(OC)c2c(c1)O[C@H](c1cc(OC)c(OC)c(OC)c1)[C@H](OC(=O)/C=C/c1ccc(OC)c(OC)c1)C2`, for which the EC50 came to 157 nM in data set [2], 167 nM in data set [5], 123 nM in data set [6] and 160 nM in data set [7]. In addition, the IC50 in data set [1] is 8.7 nM.
As for `O=C(O[C@@H]1Cc2c(O)cc(O)cc2O[C@@H]1c1cc(O)c(O)c(O)c1)c1cc(O)c(O)c(O)c1` [(-)-Epigallocatechin-3-o-gallate], the half-inhibitory concentration (IC50) came to 123 nM in data set [8] and 124 nM in data set [1].

The values are drawn from BindingDB's records for doi:10.1021/acs.jmedchem.5b00085 (The Hong Kong Polytechnic University, 2015).
